Screening data (PubChem BioAssay)
RGS4 act: RGS4 potentiation or activation; HEK293 M3R/inducible RGS4, carbachol calcium flux Fluo4; stronger effect = lower value; B-score at 10 µM; 310,000 tested, 0.92% active; AID 463111;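 active = B-score of the integrated calcium signal more than 4 SD below the library mean, with starting fluorescence not abnormally high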;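 note: negative B-score means reduced calcium response which marks RGS4 activation or potentiation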
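Assay system: HEK293 FlpIn-TREx cells, stable M3R, doxycycline-inducible RGS4 / Probe or stimulus: carbachol, ECmax concentration / Times: overnight RGS4 induction, 30 min dye load 37 °C, 20 min compound RT / Signal: kinetic calcium fluorescence imaging with Fluo4-AM dye, 2 µM / Measure: Agonist-evoked peak-minus-minimum fluorescence over baseline, integrated ratio, B score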
MrgX1 allo act: allosterically activates human MrgX1 receptor signaling; Q96LB2; MrgX1-HEK293, Fluo-4 calcium flux, FDSS; stronger effect = higher value; B-score at 10 µM; 310,000 tested, 0.63% active;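 active = plate-corrected calcium response at least 3 library SD above typical, normal starting fluorescence, not activating the receptor alone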;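 note: compound read alongside a low EC10 to EC30 dose of BAM8-22 agonist; peak minus trough fluorescence over baseline measured at the second addition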
MrgX1 antagonist: human MrgX1 receptor antagonism, primary screen. B-score at 10 µM. Q96LB2. 310,000 tested, 1.3% active. MRGX1-HEK293 calcium flux, Fluo-4, BAM8-22 antagonism; stronger effect = lower value;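 active = calcium-response B-score plate-corrected more than 3 library SD below zero, starting fluorescence within 5 deviations, no agonist response on first addition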;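 note: peak minus trough fluorescence over baseline after final BAM8-22 challenge near maximal dose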
RGS4 inh: human RGS4 inhibition; P49798; HEK293 M3R/RGS4 inducible, Fluo-4 calcium flux; stronger effect = higher value; triggered by carbachol at its EC20; B-score at 10 µM; 310,000 tested, 0.45% active;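 active = B-score, a plate-corrected calcium signal, over three deviations above library mean, with baseline fluorescence within five deviations of library mean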;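 note: RGS4 expression induced by doxycycline in cells with stable M3 receptor; B-score is computed from the integrated fluorescence ratio over baseline after carbachol; higher B-score means a larger calcium signal and so more RGS4 inhibition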
Kir21 block: Kir2.1 (mouse) channel inhibition | P35561 | HEK293-Kir2.1, FluxOR thallium flux fluorescence; stronger effect = lower value | B-score at 10 µM | 310,000 tested, 0.85% active | AID 1672;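 active = fluorescence ratio B-score at or below minus 3 SD of library scores, with starting-brightness B-score within 2 SD, cut at about -4.2 in these data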;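 note: channel flux triggered by added potassium and thallium sulfate stimulus; B-score of peak minus minimum fluorescence over baseline after thallium stimulus; more negative B-score means stronger Kir2.1 block with less thallium influx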
Target sequence (P35561 whole entry, looked up): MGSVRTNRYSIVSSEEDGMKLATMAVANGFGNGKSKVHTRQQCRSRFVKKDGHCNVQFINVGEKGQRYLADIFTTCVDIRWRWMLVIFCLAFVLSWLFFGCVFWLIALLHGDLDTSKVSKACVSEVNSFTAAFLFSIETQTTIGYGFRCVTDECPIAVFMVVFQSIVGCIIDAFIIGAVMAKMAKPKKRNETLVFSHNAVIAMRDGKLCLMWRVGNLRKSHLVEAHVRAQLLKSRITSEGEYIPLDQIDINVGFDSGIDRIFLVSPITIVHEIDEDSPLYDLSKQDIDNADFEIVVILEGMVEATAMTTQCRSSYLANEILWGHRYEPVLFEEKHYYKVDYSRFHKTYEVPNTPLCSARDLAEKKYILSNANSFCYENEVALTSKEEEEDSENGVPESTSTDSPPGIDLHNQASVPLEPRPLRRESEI
MrgX1 agonist: activates human MrgX1 receptor signaling. Q96LB2. MrgX1-HEK293 cells, Fluo-4 calcium fluorescence, agonist mode; stronger effect = higher value. B-score at 10 µM. 310,000 tested, 0.44% active;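 active = calcium response B-score plate-corrected fluorescence ratio at least 3 library SD, with starting fluorescence B-score inside 5 SD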
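System: HEK293 cells stably expressing human MrgX1 receptor; Dosing: test compound in the initial addition of three; Schedule: overnight plating, then 30 min 37 °C plus 30 min room-temperature dye loading; Detection: kinetic calcium dye fluorescence, Fluo-4 NW; Controls: per-plate positive and negative controls for Z′ factor.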
Hits are given with their value; n = inactive; x = not tested or not shown; ! = a repeat was not active. Shown are actives, neighbours in structure and some others; about 4.1% of the full set was active somewhere.

SMILES	RGS4 act	MrgX1 allo act	MrgX1 antagonist	RGS4 inh	Kir21 block	MrgX1 agonist
Cc1cc(C(=O)OCC(=O)Nc2cccc(S(=O)(=O)N(C)C)c2)c2ccccc2n1	n	n	n	n	n	n
COC(=O)c1c(NC(=O)CCNCc2ccco2)sc2c1CCC2	n	n	n	n	-8.1	n
CCOc1ccc(CN(C)C(C)C(=O)NCc2ccccc2)cc1 (stereo unspecified)	n	n	n	n	n	n
CCc1cccc(C)c1NC(=O)c1ccccc1	n	n	n	n	n	n
CC(C)Cn1c(N)c(C(=O)COC(=O)c2ccc3ccccc3n2)c(=O)n(C)c1=O	n	n	n	n	n	n
Cc1cc2cc(CCNC(=O)c3ccc(Br)o3)c(=O)[nH]c2cc1C	n	n	n	n	n	n
Nc1ncnc2c1ncn2[C@@H]1O[C@H](CO)C[C@@H]1O	n	n	n	n	n	n
COCCNC(=S)NNc1ccccc1[N+](=O)[O-]	n	n	-5.1	n	n	n
C=CCn1c(SCCCC)nc(O)cc1=O	n	10.4!	n	n	n	n
COc1ccc(Cn2cc([N+](=O)[O-])nc2C)cc1[N+](=O)[O-]	n	n	n	n	n	n
COc1ccc(CNCCC(c2ccc(OC(C)C)cc2)c2ccccc2OC)cc1 (stereo unspecified)	n	n	n	n	-7.4	n
CN(C)c1nc2ccc(OCCN3CCCCC3)cc2s1	-7.3	n	n	n	n	n
COc1ccc(CNC(=O)CCNS(=O)(=O)c2ccc(Br)s2)cc1	n	n	n	n	n	n
CCCCCN1C2=NCCN2c2ccccc21	n	n	n	n	n	n
O=C(N/N=C/c1ccc(O)c(O)c1)NC12CC3CC(CC(C3)C1)C2	n	n	n	5.07	n	n
CC1(C)CCCN(Cc2c(O)ccc3c(=O)c(-c4nc5ccccc5s4)c(N)oc23)C1	n	n	n	n	n	n
c1ccc(C[C@H]2CN=C(Nc3ccccc3)N2CCCC2CCCC2)cc1	n	n	n	n	-5.6	n
CC(OC(=O)C1CC(=O)N(Cc2ccccc2)C1)C(=O)Nc1cccc(C#N)c1 (stereo unspecified)	n	n	n	n	n	n
COc1ccc(CCN(C)CCC(=O)Nc2c(C)cc(C)cc2C)cc1OC	n	n	n	n	n	n
O=C(/C=C/c1ccc(Cl)cc1)c1cccnc1	n	n	n	n	-7.9	n
COc1ccc(CC(=O)NC(C)c2nnc(SCCOc3ccc(OC)cc3)n2C)cc1 (stereo unspecified)	n	n	n	n	-4.3	n
NC(=O)[C@@H]1CCCN1Cc1c(C(=O)N2CCN(C3CCCCC3)CC2)nc2ccccn12	n	n	n	n	n	n
CCOC(=O)CC(=O)CSc1nc(-c2cccnc2)cc(C)c1C#N	n	n	-4.88	n	n	n
Cc1ccc(NC(=O)CN2C(=O)NC3(CCc4ccccc43)C2=O)cc1 (stereo unspecified)	n	n	n	n	n	n
CC(C)N1CCc2c(sc(NC(=O)c3cc(-c4cccs4)nc4ccccc34)c2C(N)=O)C1	-11	n	n	n	n	n
SMILES	RGS4 act	MrgX1 allo act	MrgX1 antagonist	RGS4 inh	Kir21 block	MrgX1 agonist
N#Cc1c(N2C(=O)Nc3ccccc3N2O)sc2c1CCCC2	n	n	n	n	n	n
O=C(/C=C/Nc1ccc(OC(F)(F)F)cc1)C(F)(F)F	n	n	n	n	n	n
O=[N+]([O-])c1cccc(S(=O)(=O)N/N=C\c2ccc3c(c2)OCO3)c1	n	13	n	n	n	n
COc1ccc(NC(=O)N2CCCC(CNS(=O)(=O)c3cccs3)C2)c(C)c1 (stereo unspecified)	n	n	n	n	n	n
CC(=O)N1CCN(c2ccc(NC(=O)C(C)Oc3ccc(Cl)cc3Cl)cc2)CC1 (stereo unspecified)	n	n	-7.08	n	n	n
COc1ccc(/C=C(\C#N)C(=O)c2c(C)[nH]c3ccccc23)cc1OC	n	n	n	n	n	32
Fc1ccc(-c2cn(-c3ccccc3)c3[n+]2CCS3)cc1	n	n	n	n	n	n
N#C/C(=C(/O)COC(=O)Cc1c[nH]c2ccccc12)c1nc2ccccc2[nH]1	n	n	-4.9	n	n	n
